Data published in ChEMBL document CHEMBL3862037 (J Med Chem, 2016).

How the values were obtained:
[1] = molecular target: Sodium-dependent dopamine transporter (Rattus norvegicus, UniProt P23977); assay: Displacement of [3H]WIN35,428 from DAT in Sprague-Dawley rat brain membranes incubated for 120 mins by radioligand binding assay; type: cell membranes, Membrane
[2] = Displacement of [3H]nisoxetine from NET in Sprague-Dawley rat frontal cortex membranes incubated for 180 mins by radioligand binding assay; set-up: species or system Membrane
[3] = molecular target: Sodium-dependent serotonin transporter (Rattus norvegicus, UniProt P31652); assay: Displacement of [3H]citalopram from SERT in Sprague-Dawley rat brain stem membranes incubated for 60 mins by radioligand binding assay; type: tissue-based
Sodium-dependent serotonin transporter, sequence (P31652 whole entry): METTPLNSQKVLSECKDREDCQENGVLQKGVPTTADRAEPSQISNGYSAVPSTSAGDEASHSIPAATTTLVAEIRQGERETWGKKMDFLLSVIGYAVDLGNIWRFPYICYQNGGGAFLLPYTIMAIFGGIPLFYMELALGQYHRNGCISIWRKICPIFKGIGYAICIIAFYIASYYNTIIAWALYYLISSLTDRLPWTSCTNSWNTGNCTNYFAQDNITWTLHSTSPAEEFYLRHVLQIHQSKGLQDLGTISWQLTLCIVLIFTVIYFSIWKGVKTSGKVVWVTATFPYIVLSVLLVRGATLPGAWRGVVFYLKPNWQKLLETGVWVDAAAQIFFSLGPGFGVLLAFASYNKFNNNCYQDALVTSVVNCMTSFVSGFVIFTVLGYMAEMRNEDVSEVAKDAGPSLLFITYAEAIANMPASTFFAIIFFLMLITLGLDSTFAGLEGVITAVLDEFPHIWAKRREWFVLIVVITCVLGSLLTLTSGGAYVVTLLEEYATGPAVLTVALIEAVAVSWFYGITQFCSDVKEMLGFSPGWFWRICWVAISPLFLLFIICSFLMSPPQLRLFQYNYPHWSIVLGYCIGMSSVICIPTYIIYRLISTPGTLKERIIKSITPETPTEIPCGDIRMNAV

[4] = species: Rattus norvegicus; assay: Selectivity index, ratio of Ki for NET in Sprague-Dawley rat frontal cortex membranes to Ki for DAT in Sprague-Dawley rat brain membranes; type: cell membranes
[5] = species: Rattus norvegicus; assay: Selectivity index, ratio of Ki for SERT in Sprague-Dawley rat brain stem membranes to Ki for DAT in Sprague-Dawley rat brain membranes; type: cell membranes
[6] = molecular target: T1, D(2) dopamine receptor (Homo sapiens, UniProt P14416); assay: Displacement of [3H]N-methylspiperone from human D2R expressed in HEK293 cell membranes incubated for 1 hr by radioligand binding assay
T1 sequence (P14416 whole entry): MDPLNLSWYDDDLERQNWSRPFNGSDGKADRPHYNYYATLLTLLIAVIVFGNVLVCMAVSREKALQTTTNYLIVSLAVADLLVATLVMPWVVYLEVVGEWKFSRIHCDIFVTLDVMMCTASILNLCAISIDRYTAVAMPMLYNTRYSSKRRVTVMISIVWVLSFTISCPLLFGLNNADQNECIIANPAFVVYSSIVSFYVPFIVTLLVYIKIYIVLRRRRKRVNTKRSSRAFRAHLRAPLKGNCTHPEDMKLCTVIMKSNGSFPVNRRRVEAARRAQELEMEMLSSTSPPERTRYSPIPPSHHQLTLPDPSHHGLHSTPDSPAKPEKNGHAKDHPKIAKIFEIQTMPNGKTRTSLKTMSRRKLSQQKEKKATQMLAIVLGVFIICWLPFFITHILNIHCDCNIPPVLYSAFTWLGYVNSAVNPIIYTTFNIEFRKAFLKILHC
How it was run: (§1)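 Membranes from HEK293 cells stably expressing human D2R (20 µg protein) or D4R (30 µg protein). Buffer: EBSS with 0.2 mM sodium metabisulfite and 0.4 nM [3H]N-methylspiperone. Test compound at 11 half-log dilutions (100 µM–100 pM or 10 µM–10 pM) in 30% DMSO vehicle. Incubated 1 h at room temperature; nonspecific binding with 10 µM butaclamol.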

[7] = molecular target: D(3) dopamine receptor (Homo sapiens, UniProt P35462); assay: Displacement of [3H]N-methylspiperone from human D3R expressed in HEK293 cell membranes incubated for 1 hr by radioligand binding assay
D(3) dopamine receptor, sequence (P35462 whole entry): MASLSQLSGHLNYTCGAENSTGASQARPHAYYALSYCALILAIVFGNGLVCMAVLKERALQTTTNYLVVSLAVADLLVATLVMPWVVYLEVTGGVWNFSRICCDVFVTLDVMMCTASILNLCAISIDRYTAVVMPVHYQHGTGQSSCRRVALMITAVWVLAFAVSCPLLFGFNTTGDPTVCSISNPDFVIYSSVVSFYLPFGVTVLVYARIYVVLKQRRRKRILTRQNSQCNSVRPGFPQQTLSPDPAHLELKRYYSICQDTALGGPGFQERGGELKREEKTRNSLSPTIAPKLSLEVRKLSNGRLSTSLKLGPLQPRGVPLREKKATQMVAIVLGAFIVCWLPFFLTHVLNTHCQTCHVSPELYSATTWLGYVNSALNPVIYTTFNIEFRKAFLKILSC

[8] = molecular target: T2, D(4) dopamine receptor (Homo sapiens, UniProt P21917); assay: Displacement of [3H]N-methylspiperone from human D4R expressed in HEK293 cell membranes incubated for 1 hr by radioligand binding assay; how it was run: as §1
T2 sequence (P21917 whole entry): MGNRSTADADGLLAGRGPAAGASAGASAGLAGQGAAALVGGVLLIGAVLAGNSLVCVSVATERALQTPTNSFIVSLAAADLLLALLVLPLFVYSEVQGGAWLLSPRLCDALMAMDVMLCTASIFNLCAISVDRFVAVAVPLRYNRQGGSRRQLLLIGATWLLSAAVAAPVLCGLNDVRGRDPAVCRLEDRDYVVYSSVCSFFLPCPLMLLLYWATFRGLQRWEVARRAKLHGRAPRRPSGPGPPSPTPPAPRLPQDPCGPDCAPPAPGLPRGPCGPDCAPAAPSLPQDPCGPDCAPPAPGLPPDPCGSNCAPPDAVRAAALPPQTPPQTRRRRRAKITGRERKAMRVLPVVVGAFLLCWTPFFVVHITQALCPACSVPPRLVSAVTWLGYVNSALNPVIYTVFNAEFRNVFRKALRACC

[9] = molecular target: Sigma non-opioid intracellular receptor 1 (Cavia porcellus, UniProt Q60492); assay: Displacement of [3H](+)-pentazocine from sigma1 receptor in whole-guinea pig brain minus cerebellum homogenates incubated for 120 mins by radioligand binding assay
Sigma non-opioid intracellular receptor 1, sequence (Q60492 whole entry): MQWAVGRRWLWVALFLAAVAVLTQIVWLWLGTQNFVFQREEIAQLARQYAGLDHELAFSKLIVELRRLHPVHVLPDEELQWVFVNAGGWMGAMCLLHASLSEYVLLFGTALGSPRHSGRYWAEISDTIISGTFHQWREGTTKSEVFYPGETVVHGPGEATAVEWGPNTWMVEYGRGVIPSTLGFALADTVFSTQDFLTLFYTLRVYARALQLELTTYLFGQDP
How it was run: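 Guinea pig whole-brain (minus cerebellum) membranes, 8.0 mg OWW per tube, in 50 mM Tris-HCl pH 8.0 with 3 nM [3H](+)-pentazocine. Incubated 120 min at room temperature. Nonspecific binding defined by haloperidol. Stopped by GF/B filtration and scintillation counting. IC50 from nonlinear regression, converted to Ki. At least three independent experiments, each in triplicate.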

[10] = Induction of locomotor activity in C57BL/6J mouse assessed as increase in traveled distance every 10 mins at 10 mg/kg, ip; type: organism-based; conditions: in vivo
[11] = Induction of locomotor activity in C57BL/6J mouse assessed as increase in traveled distance every 10 mins at 10 to 30 mg/kg, ip; type: organism-based; conditions: in vivo
[12] = Stability in mouse liver microsomes assessed as compound degradation at 10 uM in presence of NADPH regenerating system measured < 30 mins mins by LC/MS/MS method; type: ADME; conditions: 0.5 h
How it was run: (§2)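 Mouse liver microsomes (0.5 mg/mL) in 100 mM potassium phosphate pH 7.4 with NADPH regenerating system. Compound at 10 µM final; testosterone as positive control. Parent compound loss followed over time by LC/MS/MS on a C18 column with formic acid/acetonitrile gradient.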

[13] = molecular target: T1, D(2) dopamine receptor; assay: Antagonist activity at DRD2 (unknown origin) expressed in HEK293T cells transfected with Galphai1-RLuc8 and gamma2-GFP10 assessed as inhibition of quinpirole-induced Gi1 activation pre-incubated with quinpirole for 10 mins before compound incubation for 10 mins by BRET assay; type: cell-based, HEK-293T
How it was run: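 HEK-293T cells co-transfected with Flag-tagged D2 receptor, RLuc8-fused Gαi1, GFP10-fused Gγ and untagged Gβ, using constant total plasmid DNA at various partner ratios. Cells preincubated 10 min with 1 µM quinpirole, then 10 min with test compound. Read-out: BRET as fluorescence at 535 nm after 5 µM coelenterazine 400a.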

[14] = Displacement of [3H]WIN35,428 from human DAT Y156F mutant expressed in COS7 cell membranes incubated for >90 mins by radioligand binding assay; conditions: cos-7
[15] = molecular target: Sodium-dependent dopamine transporter (Homo sapiens, UniProt Q01959); assay: Displacement of [3H]WIN35,428 from wild type human DAT expressed in COS7 cell membranes incubated for >90 mins by radioligand binding assay; set-up: species or system COS-7
Sodium-dependent dopamine transporter (Homo sapiens, UniProt Q01959), sequence (Q01959 whole entry): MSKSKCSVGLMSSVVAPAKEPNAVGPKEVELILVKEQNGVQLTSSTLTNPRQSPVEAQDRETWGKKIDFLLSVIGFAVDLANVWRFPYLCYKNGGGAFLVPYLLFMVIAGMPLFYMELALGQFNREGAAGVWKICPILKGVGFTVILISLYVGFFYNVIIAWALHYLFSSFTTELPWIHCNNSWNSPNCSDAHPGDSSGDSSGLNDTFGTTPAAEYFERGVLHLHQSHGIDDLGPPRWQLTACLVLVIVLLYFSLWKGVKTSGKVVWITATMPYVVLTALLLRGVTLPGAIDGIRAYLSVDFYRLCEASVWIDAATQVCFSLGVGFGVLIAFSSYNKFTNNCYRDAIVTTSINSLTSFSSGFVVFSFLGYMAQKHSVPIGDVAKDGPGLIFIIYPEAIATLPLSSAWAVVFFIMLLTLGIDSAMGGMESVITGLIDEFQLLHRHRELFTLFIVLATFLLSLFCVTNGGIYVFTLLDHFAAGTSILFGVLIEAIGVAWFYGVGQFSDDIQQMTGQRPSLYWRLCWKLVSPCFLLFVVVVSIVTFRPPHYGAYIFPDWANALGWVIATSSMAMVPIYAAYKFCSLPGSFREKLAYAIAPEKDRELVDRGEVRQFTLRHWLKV

[16] = Stability in mouse liver microsomes assessed as half life at 10 uM in presence of NADPH regenerating system by LC/MS/MS method; type: ADME; conditions: liver microsomes; how it was run: as §2
[17] = Stability in mouse liver microsomes assessed as compound remaining at 10 uM in absence of NADPH regenerating system measured after 60 mins by LC/MS/MS method; type: ADME, microsome; conditions: read-out: Stability
[18] = Stability in mouse liver microsomes assessed as compound remaining at 10 uM in presence of NADPH regenerating system measured up to 70 mins by LC/MS/MS method; type: ADME; conditions: read-out: Stability

Sodium-dependent dopamine transporter (Rattus norvegicus, UniProt P23977), sequence (P23977 whole entry): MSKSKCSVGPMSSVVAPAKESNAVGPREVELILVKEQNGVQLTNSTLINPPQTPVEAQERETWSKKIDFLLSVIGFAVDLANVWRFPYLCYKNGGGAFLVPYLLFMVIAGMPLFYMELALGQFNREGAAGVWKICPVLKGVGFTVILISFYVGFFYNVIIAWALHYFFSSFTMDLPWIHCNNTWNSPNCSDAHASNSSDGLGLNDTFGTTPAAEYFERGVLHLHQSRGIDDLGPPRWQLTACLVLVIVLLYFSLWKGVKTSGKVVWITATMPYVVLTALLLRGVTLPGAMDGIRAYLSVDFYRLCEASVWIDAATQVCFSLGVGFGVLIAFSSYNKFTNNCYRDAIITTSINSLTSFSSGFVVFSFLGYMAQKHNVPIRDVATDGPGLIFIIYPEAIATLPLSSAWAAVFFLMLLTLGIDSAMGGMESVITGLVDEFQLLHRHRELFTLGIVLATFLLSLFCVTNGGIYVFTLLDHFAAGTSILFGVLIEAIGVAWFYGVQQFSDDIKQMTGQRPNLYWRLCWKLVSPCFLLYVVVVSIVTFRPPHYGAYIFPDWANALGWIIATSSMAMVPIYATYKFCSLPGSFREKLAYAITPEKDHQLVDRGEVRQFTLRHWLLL

| Compound | Ki [1] [nM] | Ki [2] [nM] | Ki [3] [nM] | Ratio Ki [4] | Ratio Ki [5] | further results |
| --- | --- | --- | --- | --- | --- | --- |
| Fc1ccc(CN2CCN(CCSC(c3ccc(F)cc3)c3ccc(F)cc3)CC2)cc1 | 4.98 | 6850 | 463 | > 100 | > 100 |  |
| NC(=O)C[S@@+]([O-])C(c1ccccc1)c1ccccc1 [ARMODAFINIL] |  |  |  |  |  | Ki [6]: > 100000 nM; Ki [7]: 39000 nM; Ki [8]: > 100000 nM; Ki [9]: > 100000 nM; Activity [10]: Toxic; Activity [11]: Dose-dependent effect |
| Fc1ccc(C(SCCN2CCN(CCCc3ccccc3)CC2)c2ccc(F)cc2)cc1 |  |  |  | > 100 | > 100 |  |
| [O-][S+](CCN1CCN(CCCc2ccccc2)CC1)C(c1ccccc1)c1ccccc1 (stereo unspecified) |  |  | 7360 | > 100 | > 100 |  |
| O=C(CSC(c1ccc(F)cc1)c1ccc(F)cc1)N1CCN(Cc2ccc(Cl)cc2)CC1 | 58.7 |  | 2200 | > 100 | > 100 |  |
| CC(O)CN1CCN(C(=O)C[S+]([O-])C(c2ccc(F)cc2)c2ccc(F)cc2)CC1 (stereo unspecified) | 752 |  | 32800 | > 100 | > 100 |  |
| CCCN1CCN(C(=O)C[S+]([O-])C(c2ccc(F)cc2)c2ccc(F)cc2)CC1 (stereo unspecified) | 279 |  | 14500 | > 100 | > 100 |  |
| [O-][S+](CCN1CCN(Cc2ccc(F)cc2)CC1)C(c1ccc(F)cc1)c1ccc(F)cc1 (stereo unspecified) | 9.67 | > 50000 | 8520 | > 100 | > 100 | Stability [12]: Unstable |
| OC(Cc1ccccc1)CN1CCN(CCSC(c2ccc(F)cc2)c2ccc(F)cc2)CC1 (stereo unspecified) |  |  |  | > 100 | > 100 |  |
| Fc1ccc(C(SCCN2CCN(Cc3ccccc3)CC2)c2ccc(F)cc2)cc1 | 7.4 | 8240 | 949 | > 100 | > 100 |  |
| CCCCN1C2CCC1CC(OC(c1ccc(F)cc1)c1ccc(F)cc1)C2 (stereo unspecified) | 10.5 | 1670 |  |  |  | Ki [6]: 68.1 nM; Ki [7]: 34.4 nM; Ki [8]: 583 nM; Ki [9]: 2.4 nM |
| [O-][S+](CCN1CCN(Cc2ccc(Cl)cc2)CC1)C(c1ccc(F)cc1)c1ccc(F)cc1 (stereo unspecified) | 7.62 | > 50000 | 4940 | > 100 | > 100 | Stability [12]: Unstable |
| CC(O)CN1CCN(CCSC(c2ccccc2)c2ccccc2)CC1 (stereo unspecified) |  |  |  | > 100 | > 100 |  |
| CC(O)CN1CCN(CC[S+]([O-])C(c2ccccc2)c2ccccc2)CC1 (stereo unspecified) |  |  |  | > 100 | > 100 |  |
| [O-][S+](CCN1CCN(Cc2ccccc2)CC1)C(c1ccc(F)cc1)c1ccc(F)cc1 (stereo unspecified) | 27.2 | 45700 | 11200 | > 100 | > 100 |  |
| [O-][S+](CCN1CCN(Cc2ccc(C(F)(F)F)cc2)CC1)C(c1ccc(F)cc1)c1ccc(F)cc1 (stereo unspecified) | 39.4 | > 50000 | 6800 | > 100 | > 100 | Stability [12]: Unstable |
| [O-][S+](CCN1CCN(CC(O)Cc2ccccc2)CC1)C(c1ccccc1)c1ccccc1 (stereo unspecified) |  |  |  | > 100 | > 100 | Stability [12]: Unstable |

| Compound | Ki [1] [nM] | Ki [2] [nM] | Ki [3] [nM] | Ratio Ki [4] | Ratio Ki [5] | further results |
| --- | --- | --- | --- | --- | --- | --- |
| O=C(C[S+]([O-])C(c1ccc(F)cc1)c1ccc(F)cc1)N1CCN(Cc2ccc(F)cc2)CC1 (stereo unspecified) | 74.3 |  | 23600 | > 100 | > 100 | Stability [12]: Unstable |
| Fc1ccc(C(SCCN2CCN(Cc3ccc(Cl)cc3)CC2)c2ccc(F)cc2)cc1 | 19.3 | 7410 | 905 | > 100 | > 100 |  |
| CC(O)CN1CCN(CC[S+]([O-])C(c2ccc(F)cc2)c2ccc(F)cc2)CC1 (stereo unspecified) |  |  |  |  |  | Ki [6]: 298 nM; Ki [7]: 480 nM; Ki [8]: 3820 nM; IC50 [13]: > 10000 nM; Ki [14]: 9170 nM; Ki [15]: 1200 nM; half-life at 10 µM [16]: 1 h; remaining at 1 h, 10 µM [17]: > 95%; remaining at 70 min, 10 µM [18]: 50% |
| CC(O)CN1CCN(C(=O)C[S+]([O-])C(c2cccc(Cl)c2)c2cccc(Cl)c2)CC1 (stereo unspecified) | 1380 | > 50000 |  | > 100 | > 100 |  |
| O=C(C[S+]([O-])C(c1ccc(F)cc1)c1ccc(F)cc1)N1CCN(CCCc2ccccc2)CC1 (stereo unspecified) | 37.6 | 12000 | 1320 | > 100 | > 100 | Stability [12]: Unstable |
| CC(O)CN1CCN(C(=O)CSC(c2cccc(Cl)c2)c2cccc(Cl)c2)CC1 (stereo unspecified) | 915 | > 50000 |  | > 100 | > 100 |  |
| O=C(CSC(c1ccc(F)cc1)c1ccc(F)cc1)N1CCN(CCCc2ccccc2)CC1 | 28.6 | 20200 | 3170 | > 100 | > 100 |  |
| CCCN1CCN(C(=O)CSC(c2ccc(F)cc2)c2ccc(F)cc2)CC1 | 277 |  | 5970 | > 100 | > 100 |  |
| CC(O)CN1CCN(CCSC(c2cccc(Cl)c2)c2cccc(Cl)c2)CC1 (stereo unspecified) | 143 | 31300 | 10800 | > 100 | > 100 |  |
| Fc1ccc(C(SCCN2CCN(Cc3ccc(C(F)(F)F)cc3)CC2)c2ccc(F)cc2)cc1 | 26.6 | 15400 | 2020 | > 100 | > 100 |  |
| CC(O)CN1CCN(CC[S+]([O-])C(c2cccc(Cl)c2)c2cccc(Cl)c2)CC1 (stereo unspecified) | 403 | > 50000 | 58900 | > 100 | > 100 |  |
| O=C(C[S+]([O-])C(c1ccc(F)cc1)c1ccc(F)cc1)N1CCN(Cc2ccc(Cl)cc2)CC1 (stereo unspecified) | 56.3 | 63500 | 9460 | > 100 | > 100 |  |
| c1ccc(CCCN2CCN(CCSC(c3ccccc3)c3ccccc3)CC2)cc1 |  |  |  | > 100 | > 100 |  |
| O=C(CSC(c1ccc(F)cc1)c1ccc(F)cc1)N1CCN(Cc2ccc(F)cc2)CC1 | 53.7 |  | 6210 | > 100 | > 100 |  |
| Fc1ccc(C(SCCNCCCc2ccccc2)c2ccc(F)cc2)cc1 |  |  |  |  |  | Ki [6]: 228 nM; Ki [7]: 65.9 nM; Ki [8]: 28.1 nM; Ki [9]: 159 nM; Activity [10]: Non-Toxic |
| CC(O)CN1CCN(C(=O)CSC(c2ccc(F)cc2)c2ccc(F)cc2)CC1 (stereo unspecified) | 214 |  | 11400 | > 100 | > 100 | Stability [12]: Unstable |
| CCc1cc(Cl)c(OC)c(C(=O)NC[C@@H]2CCCN2CC)c1O [ETICLOPRIDE] |  |  |  |  |  | Ki [6]: 0.26 nM; Ki [8]: 70.4 nM |
